# Reference: publication PMC9112330 (ACS Infectious Diseases, 2022)
# Assay: In vivo fluorescence bioimaging / biodistribution
# Design: species or system mouse
# Conditions: n = 2
# Outline: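 AF680 was attached through a cysteine inserted between the PNA and the dendron, by maleimide coupling. Two NMRI-nu mice received 200 μL of 10 μM labelled conjugate. Under 2% isoflurane, epifluorescence was imaged at 675/720 nm from pre-injection to 48 h, followed by an ex vivo organ scan. Body and kidney ROI signals were expressed as % of initial signal (Y0, from linear regression of the first three points), and half-life came from one-phase decay fit.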
substance,measurement,setting,value
H-(Gbu)8-(DAB)4-(DAB)2-DAB-Cys(AF680)-CTCATACTCT-NH2 [AF680-PNA4897],organ accumulation of remaining fluorescence,ex vivo scan of excised organs 48 h post i.v. administration,accumulated predominantly in the kidney and in the liver
same,time to distribution in the whole body,"i.v. tail vein, 200 μL of 10 μM, nude mice, near-IR fluorescence imaging",< 5 min
